Laboratory results taken from ChEMBL document CHEMBL1143775, “Convenient one pot synthesis of some novel derivatives of thiazolo[2,3-b]dihydropyrimidinone possessing 4-methylthiophenyl moiety and evaluation of their antibacterial and antifungal activities” (2007).
Converted amounts (≈) assume the structure as drawn.

What was measured:
Format in all cases: functional
Pseudomonas aeruginosa [1] = assay: Antibacterial activity against Pseudomonas aeruginosa ATCC 27853 at 10 ug/ml; conditions: read-out: IZ
In short: (§1)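 Compound-loaded discs were placed on nutrient agar inoculated separately with fresh bacterial strains. Plates were incubated at 37 °C for 24 h with separate solvent and growth controls. Zone of inhibition and MIC were measured. Ciprofloxacin was the reference drug.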

Escherichia coli [2] = assay: Antibacterial activity against Escherichia coli ATCC 25922; in short: as §1
Staphylococcus aureus [3] = assay: Antibacterial activity against Staphylococcus aureus ATCC 25923 at 10 ug/ml by disk diffusion method; conditions: read-out: IZ; in short: as §1
Escherichia coli [4] = assay: Antibacterial activity against Escherichia coli ATCC 25922 at 10 ug/ml; conditions: read-out: IZ; in short: as §1
Klebsiella pneumoniae [5] = assay: Antibacterial activity against Klebsiella pneumoniae; in short: as §1
Staphylococcus aureus [6] = assay: Antibacterial activity against Staphylococcus aureus ATCC 25923; in short: as §1
Pseudomonas aeruginosa [7] = assay: Antibacterial activity against Pseudomonas aeruginosa ATCC 27853; in short: as §1
Klebsiella pneumoniae [8] = assay: Antibacterial activity against Klebsiella pneumoniae at 10 ug/ml; conditions: read-out: IZ; in short: as §1
Aspergillus fumigatus [9] = assay: Antifungal activity against Aspergillus fumigatus NCIM 902 by dilution method
In short: (§2)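 Serial dilution method on Sabouraud agar (peptone, D-glucose, agar; pH 5.7) seeded with a saline spore suspension made from a loopful of each strain. Plates were dried for 1 h at incubator temperature. Test solutions in DMSO went into punched wells, with a DMSO control. Incubation was at 37 °C for 3–4 days. Zone of inhibition and MIC were read against ciclopiroxolamine as standard.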

Talaromyces marneffei [10] = assay: Antifungal activity against Penicillium marneffei at 10 ug/ml; conditions: read-out: IZ; in short: as §2
Aspergillus flavus [11] = assay: Antifungal activity against Aspergillus flavus NCIM 524 at 10 ug/ml; conditions: read-out: IZ; in short: as §2
Aspergillus fumigatus [12] = assay: Antifungal activity against Aspergillus fumigatus NCIM 902 at 10 ug/ml; conditions: read-out: IZ; in short: as §2
Candida albicans [13] = assay: Antifungal activity against Candida albicans NCIM 3100 by dilution method; in short: as §2
Talaromyces marneffei [14] = assay: Antifungal activity against Penicillium marneffei by dilution method; in short: as §2
Aspergillus flavus [15] = assay: Antifungal activity against Aspergillus flavus NCIM 524 by dilution method; in short: as §2
Candida albicans [16] = assay: Antifungal activity against Candida albicans NCIM 3100 at 10 ug/ml; conditions: read-out: IZ; in short: as §2

| Structure (SMILES) | zone of inhibition at 10 µg/mL (Pseudomonas aeruginosa [1]) | MIC (Escherichia coli [2]) | zone of inhibition at 10 µg/mL (Staphylococcus aureus [3]) | zone of inhibition at 10 µg/mL (Escherichia coli [4]) | MIC (Klebsiella pneumoniae [5]) | MIC (Staphylococcus aureus [6]) | MIC (Pseudomonas aeruginosa [7]) | zone of inhibition at 10 µg/mL (Klebsiella pneumoniae [8]) | MIC (Aspergillus fumigatus [9]) | zone of inhibition at 10 µg/mL (Talaromyces marneffei [10]) | zone of inhibition at 10 µg/mL (Aspergillus flavus [11]) | zone of inhibition at 10 µg/mL (Aspergillus fumigatus [12]) | MIC (Candida albicans [13]) | MIC (Talaromyces marneffei [14]) | MIC (Aspergillus flavus [15]) | zone of inhibition at 10 µg/mL (Candida albicans [16]) |
| --- | --- | --- | --- | --- | --- | --- | --- | --- | --- | --- | --- | --- | --- | --- | --- | --- |
| O=C(O)c1cn(C2CC2)c2cc(N3CCNCC3)c(F)cc2c1=O [CIPROFLOXACIN] | 25 mm | 12.5 mg/L (≈ 37.7 µM) | 19 mm | 18 mm | 6 mg/L (≈ 18.1 µM) | 12.5 mg/L (≈ 37.7 µM) | 6 mg/L (≈ 18.1 µM) | 20 mm |  |  |  |  |  |  |  |  |
| CCOC(=O)C1=C(C)N=c2s/c(=C\c3ccc(O)c(OC)c3)c(=O)n2C1c1ccc(SC)cc1 (centres undefined) | 23 mm | 12.5 mg/L (≈ 25.2 µM) | 20 mm | 18 mm | 12.5 mg/L (≈ 25.2 µM) | 12.5 mg/L (≈ 25.2 µM) | 6 mg/L (≈ 12.1 µM) | 18 mm | 6 mg/L (≈ 12.1 µM) | 19 mm | 11 mm | 21 mm | 12.5 mg/L (≈ 25.2 µM) | 6 mg/L (≈ 12.1 µM) | 25 mg/L (≈ 50.3 µM) | 10 mm |
| CCOC(=O)C1=C(C)N=c2s/c(=C\c3ccc(Cl)cc3)c(=O)n2C1c1ccc(SC)cc1 (centres undefined) | 12 mm | 25 mg/L (≈ 51.5 µM) | 10 mm | 10 mm | 12.5 mg/L (≈ 25.8 µM) | 25 mg/L (≈ 51.5 µM) | 12.5 mg/L (≈ 25.8 µM) | 10 mm | 12.5 mg/L (≈ 25.8 µM) | 10 mm | 12 mm | 11 mm | 12.5 mg/L (≈ 25.8 µM) | 12.5 mg/L (≈ 25.8 µM) | 25 mg/L (≈ 51.5 µM) | 11 mm |
| CCOC(=O)C1=C(C)N=c2s/c(=C\c3ccc4c(c3)OCO4)c(=O)n2C1c1ccc(SC)cc1 (centres undefined) | 10 mm | 25 mg/L (≈ 50.5 µM) | 10 mm | 10 mm | 12.5 mg/L (≈ 25.3 µM) | 25 mg/L (≈ 50.5 µM) | 12.5 mg/L (≈ 25.3 µM) | 10 mm | 12.5 mg/L (≈ 25.3 µM) | 10 mm | 12 mm | 12 mm | 12.5 mg/L (≈ 25.3 µM) | 12.5 mg/L (≈ 25.3 µM) | 25 mg/L (≈ 50.5 µM) | 11 mm |
| CCOC(=O)C1=C(C)N=c2s/c(=C\c3ccc(-c4ccc(Cl)cc4)o3)c(=O)n2C1c1ccc(SC)cc1 (centres undefined) | 10 mm | 25 mg/L (≈ 45.4 µM) | 12 mm | 10 mm | 12.5 mg/L (≈ 22.7 µM) | 25 mg/L (≈ 45.4 µM) | 12.5 mg/L (≈ 22.7 µM) | 12 mm | 12.5 mg/L (≈ 22.7 µM) | 11 mm | 17 mm | 10 mm | 6 mg/L (≈ 10.9 µM) | 12.5 mg/L (≈ 22.7 µM) | 12.5 mg/L (≈ 22.7 µM) | 19 mm |
| CCOC(=O)C1=C(C)N=c2s/c(=C\c3ccc(-c4ccc(Cl)cc4Cl)o3)c(=O)n2C1c1ccc(SC)cc1 (centres undefined) | 23 mm | 25 mg/L (≈ 42.7 µM) | 19 mm | 11 mm | 6 mg/L (≈ 10.2 µM) | 12.5 mg/L (≈ 21.3 µM) | 6 mg/L (≈ 10.2 µM) | 20 mm | 12.5 mg/L (≈ 21.3 µM) | 18 mm | 18 mm | 10 mm | 6 mg/L (≈ 10.2 µM) | 6 mg/L (≈ 10.2 µM) | 12.5 mg/L (≈ 21.3 µM) | 20 mm |
| CCOC(=O)C1=C(C)N=c2s/c(=C\c3ccc(SC)cc3)c(=O)n2C1c1ccc(SC)cc1 (centres undefined) | 13 mm | 25 mg/L (≈ 50.3 µM) | 10 mm | 12 mm | 12.5 mg/L (≈ 25.2 µM) | 25 mg/L (≈ 50.3 µM) | 12.5 mg/L (≈ 25.2 µM) | 12 mm | 12.5 mg/L (≈ 25.2 µM) | 12 mm | 10 mm | 12 mm | 12.5 mg/L (≈ 25.2 µM) | 12.5 mg/L (≈ 25.2 µM) | 25 mg/L (≈ 50.3 µM) | 10 mm |
| CCOC(=O)C1=C(C)N=c2s/c(=C\c3ccc(F)cc3)c(=O)n2C1c1ccc(SC)cc1 (centres undefined) | 10 mm | 12.5 mg/L (≈ 26.7 µM) | 18 mm | 17 mm | 6 mg/L (≈ 12.8 µM) | 12.5 mg/L (≈ 26.7 µM) | 12.5 mg/L (≈ 26.7 µM) | 20 mm | 6 mg/L (≈ 12.8 µM) | 20 mm | 18 mm | 20 mm | 6 mg/L (≈ 12.8 µM) | 6 mg/L (≈ 12.8 µM) | 12.5 mg/L (≈ 26.7 µM) | 19 mm |
| CCOC(=O)C1=C(C)N=c2s/c(=C\c3ccc(-c4ccc([N+](=O)[O-])cc4)o3)c(=O)n2C1c1ccc(SC)cc1 (centres undefined) | 13 mm | 25 mg/L (≈ 44.5 µM) | 10 mm | 12 mm | 12.5 mg/L (≈ 22.3 µM) | 25 mg/L (≈ 44.5 µM) | 12.5 mg/L (≈ 22.3 µM) | 11 mm | 12.5 mg/L (≈ 22.3 µM) | 11 mm | 12 mm | 17 mm | 12.5 mg/L (≈ 22.3 µM) | 12.5 mg/L (≈ 22.3 µM) | 25 mg/L (≈ 44.5 µM) | 12 mm |
| CCOC(=O)C1=C(C)N=c2s/c(=C\c3ccc(OC)cc3)c(=O)n2C1c1ccc(SC)cc1 (centres undefined) | 24 mm | 25 mg/L (≈ 52 µM) | 12 mm | 10 mm | 6 mg/L (≈ 12.5 µM) | 25 mg/L (≈ 52 µM) | 6 mg/L (≈ 12.5 µM) | 21 mm | 6 mg/L (≈ 12.5 µM) | 12 mm | 17 mm | 21 mm | 6 mg/L (≈ 12.5 µM) | 12.5 mg/L (≈ 26 µM) | 12.5 mg/L (≈ 26 µM) | 20 mm |
| CCOC(=O)C1=C(C)N=c2s/c(=C\c3ccc(-c4ccc(Br)cc4)o3)c(=O)n2C1c1ccc(SC)cc1 (centres undefined) | 23 mm | 12.5 mg/L (≈ 21 µM) | 18 mm | 18 mm | 6 mg/L (≈ 10.1 µM) | 12.5 mg/L (≈ 21 µM) | 6 mg/L (≈ 10.1 µM) | 20 mm | 12.5 mg/L (≈ 21 µM) | 20 mm | 18 mm | 12 mm | 6 mg/L (≈ 10.1 µM) | 6 mg/L (≈ 10.1 µM) | 12.5 mg/L (≈ 21 µM) | 19 mm |
| CCOC(=O)C1=C(C)N=c2s/c(=C\c3ccc(Cl)cc3Cl)c(=O)n2C1c1ccc(SC)cc1 (centres undefined) | 13 mm | 25 mg/L (≈ 48.1 µM) | 18 mm | 11 mm | 12.5 mg/L (≈ 24.1 µM) | 12.5 mg/L (≈ 24.1 µM) | 12.5 mg/L (≈ 24.1 µM) | 10 mm | 12.5 mg/L (≈ 24.1 µM) | 10 mm | 10 mm | 11 mm | 12.5 mg/L (≈ 24.1 µM) | 12.5 mg/L (≈ 24.1 µM) | 25 mg/L (≈ 48.1 µM) | 12 mm |
